Test results as given in ChEMBL document CHEMBL2062435, “Synthesis and in vitro antibacterial activity of gemifloxacin derivatives containing a substituted benzyloxime moiety” (2012).

These compounds were tested on Pseudomonas aeruginosa (assay: Antimicrobial activity against extended spectrum beta-lactamases-producing Pseudomonas aeruginosa 10-5 after 18-24 hrs by two-fold serial dilution method).
Type: functional
How it was run: (§1)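 Agar-medium twofold serial dilution against Gram-positive and Gram-negative strains; MIC taken as the lowest compound concentration giving complete inhibition of bacterial growth after incubation at 35 °C for 18-24 h.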
Work on `CS(=O)(=O)O.NCC1CN(c2nc3c(cc2F)c(=O)c(C(=O)O)cn3C2CC2)C/C1=N\OCc1ccc2c(c1)OCCO2` (racemic) yielded an MIC of 2 µg/mL.

Each compound was assayed on Staphylococcus aureus (assay: Antimicrobial activity against extended spectrum beta-lactamases-producing methicillin-resistant Staphylococcus aureus 10-15 after 18-24 hrs by two-fold serial dilution method).
Type: functional
How it was run: (§2)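 Agar twofold serial dilution MIC against clinical isolates. MIC was taken as the lowest concentration giving complete inhibition of bacterial growth after incubation at 35 °C for 18-24 h.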
In the case of `CS(=O)(=O)O.NCC1CN(c2nc3c(cc2F)c(=O)c(C(=O)O)cn3C2CC2)C/C1=N\OCc1ccc2c(c1)OCCO2` (racemic), the MIC is reported as 0.5 µg/mL.

These compounds were tested on Escherichia coli (assay: Antimicrobial activity against extended spectrum beta-lactamases-producing Escherichia coli 10-3 after 18-24 hrs by two-fold serial dilution method).
Type: functional
How it was run: as §1
`CS(=O)(=O)O.NCC1CN(c2nc3c(cc2F)c(=O)c(C(=O)O)cn3C2CC2)C/C1=N\OCc1ccc2c(c1)OCCO2` (racemic) showed an MIC of over 128 µg/mL.

The compounds below were run on Staphylococcus epidermidis (assay: Antimicrobial activity against extended spectrum beta-lactamases-producing methicillin-sensitive Staphylococcus epidermidis 10-13 after 18-24 hrs by two-fold serial dilution method).
Type: functional
How it was run: as §1
Compound `CS(=O)(=O)O.NCC1CN(c2nc3c(cc2F)c(=O)c(C(=O)O)cn3C2CC2)C/C1=N\OCc1ccc2c(c1)OCCO2` (racemic) has an MIC of 2 µg/mL.

The compounds below were run on Escherichia coli (assay: Antimicrobial activity against Escherichia coli 10-1 after 18-24 hrs by two-fold serial dilution method).
Type: functional
How it was run: as §1
Work on `CS(=O)(=O)O.NCC1CN(c2nc3c(cc2F)c(=O)c(C(=O)O)cn3C2CC2)C/C1=N\OCc1ccc2c(c1)OCCO2` (racemic) yielded an MIC of 16 µg/mL.

The compounds below were run on Enterococcus faecium (assay: Antimicrobial activity against Enterococcus faecium 10-9 after 18-24 hrs by two-fold serial dilution method).
Type: functional
How it was run: as §1
For `CS(=O)(=O)O.NCC1CN(c2nc3c(cc2F)c(=O)c(C(=O)O)cn3C2CC2)C/C1=N\OCc1ccc2c(c1)OCCO2` (racemic), the MIC was 8 µg/mL.

Each compound was assayed on Staphylococcus aureus (assay: Antimicrobial activity against extended spectrum beta-lactamases-producing methicillin-resistant Staphylococcus aureus 10-11 after 18-24 hrs by two-fold serial dilution method).
Type: functional
How it was run: as §2
In the case of `CS(=O)(=O)O.NCC1CN(c2nc3c(cc2F)c(=O)c(C(=O)O)cn3C2CC2)C/C1=N\OCc1ccc2c(c1)OCCO2` (racemic), the MIC is reported as 1 µg/mL.

What follows are compounds tested on Klebsiella pneumoniae (assay: Antimicrobial activity against extended spectrum beta-lactamases-producing Klebsiella pneumoniae 10-2 after 18-24 hrs by two-fold serial dilution method).
Type: functional
How it was run: as §1
`CS(=O)(=O)O.NCC1CN(c2nc3c(cc2F)c(=O)c(C(=O)O)cn3C2CC2)C/C1=N\OCc1ccc2c(c1)OCCO2` (racemic) gave an MIC of over 128 µg/mL.

These compounds were tested on Staphylococcus epidermidis (assay: Antimicrobial activity against extended spectrum beta-lactamases-producing methicillin-resistant Staphylococcus epidermidis 10-13 after 18-24 hrs by two-fold serial dilution method).
Type: functional
How it was run: as §2
`CS(=O)(=O)O.NCC1CN(c2nc3c(cc2F)c(=O)c(C(=O)O)cn3C2CC2)C/C1=N\OCc1ccc2c(c1)OCCO2` (racemic) gave an MIC of 0.5 µg/mL.

What follows are compounds tested on Streptococcus pneumoniae (assay: Antimicrobial activity against extended spectrum beta-lactamases-producing Streptococcus pneumoniae 10-1 after 18-24 hrs by two-fold serial dilution method).
Type: functional
How it was run: as §1
In the case of `CS(=O)(=O)O.NCC1CN(c2nc3c(cc2F)c(=O)c(C(=O)O)cn3C2CC2)C/C1=N\OCc1ccc2c(c1)OCCO2` (racemic), the MIC is reported as 0.5 µg/mL.

Each compound was assayed on Escherichia coli (assay: Antimicrobial activity against Escherichia coli ATCC 25922 after 18-24 hrs by two-fold serial dilution method).
Type: functional
How it was run: as §1
Work on `CS(=O)(=O)O.NCC1CN(c2nc3c(cc2F)c(=O)c(C(=O)O)cn3C2CC2)C/C1=N\OCc1ccc2c(c1)OCCO2` (racemic) yielded an MIC of 0.25 µg/mL.

Each compound was assayed on Enterococcus faecalis (assay: Antimicrobial activity against Enterococcus faecalis 10-6 after 18-24 hrs by two-fold serial dilution method).
Type: functional
How it was run: as §1
`CS(=O)(=O)O.NCC1CN(c2nc3c(cc2F)c(=O)c(C(=O)O)cn3C2CC2)C/C1=N\OCc1ccc2c(c1)OCCO2` (racemic) gave an MIC of 4 µg/mL.

The compounds below were run on Pseudomonas aeruginosa (assay: Antimicrobial activity against Pseudomonas aeruginosa 10-12 after 18-24 hrs by two-fold serial dilution method).
Type: functional
How it was run: as §1
With `CS(=O)(=O)O.NCC1CN(c2nc3c(cc2F)c(=O)c(C(=O)O)cn3C2CC2)C/C1=N\OCc1ccc2c(c1)OCCO2` (racemic) the MIC was 2 µg/mL.

The compounds below were run on Pseudomonas aeruginosa (assay: Antimicrobial activity against extended spectrum beta-lactamases-producing Pseudomonas aeruginosa 10-20 after 18-24 hrs by two-fold serial dilution method).
Type: functional
How it was run: as §1
Compound `CS(=O)(=O)O.NCC1CN(c2nc3c(cc2F)c(=O)c(C(=O)O)cn3C2CC2)C/C1=N\OCc1ccc2c(c1)OCCO2` (racemic) has an MIC of 2 µg/mL.

What follows are compounds tested on Escherichia coli (assay: Antimicrobial activity against Escherichia coli 10-3 after 18-24 hrs by two-fold serial dilution method).
Type: functional
How it was run: as §1
Compound `CS(=O)(=O)O.NCC1CN(c2nc3c(cc2F)c(=O)c(C(=O)O)cn3C2CC2)C/C1=N\OCc1ccc2c(c1)OCCO2` (racemic) has an MIC of 4 µg/mL.

What follows are compounds tested on Klebsiella pneumoniae (assay: Antimicrobial activity against Klebsiella pneumoniae 10-4 after 18-24 hrs by two-fold serial dilution method).
Type: functional
How it was run: as §1
`CS(=O)(=O)O.NCC1CN(c2nc3c(cc2F)c(=O)c(C(=O)O)cn3C2CC2)C/C1=N\OCc1ccc2c(c1)OCCO2` (racemic) showed an MIC of 128 µg/mL.

The compounds below were run on Staphylococcus aureus (assay: Antimicrobial activity against extended spectrum beta-lactamases-producing methicillin-sensitive Staphylococcus aureus 10-13 after 18-24 hrs by two-fold serial dilution method).
Type: functional
How it was run: as §1
Work on `CS(=O)(=O)O.NCC1CN(c2nc3c(cc2F)c(=O)c(C(=O)O)cn3C2CC2)C/C1=N\OCc1ccc2c(c1)OCCO2` (racemic) yielded an MIC of 0.06 µg/mL.

Each compound was assayed on Pseudomonas aeruginosa (assay: Antimicrobial activity against extended spectrum beta-lactamases-producing Pseudomonas aeruginosa 10-9 after 18-24 hrs by two-fold serial dilution method).
Type: functional
How it was run: as §1
Work on `CS(=O)(=O)O.NCC1CN(c2nc3c(cc2F)c(=O)c(C(=O)O)cn3C2CC2)C/C1=N\OCc1ccc2c(c1)OCCO2` (racemic) yielded an MIC of 2 µg/mL.
